We go through nine compounds from ChEMBL document CHEMBL1132248, “2,4-Diphenyl furan diamidines as novel anti-Pneumocystis carinii pneumonia agents” (J Med Chem, 1999).

A short description of data set [1]: The compound was tested for the increase in thermal melting of d(CGCGAATTCGCG)2.
The test system of data set [2] is Nucleic Acid.
The test system of data set [3] is Rattus norvegicus. The experiment in a line: Percentage control of Pneumocystis carinii pneumonia in immunosuppressed rat at 10 uM/Kg/d administered intravenously. It counts as functional. An outline of the steps:
(§1)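 Immunosuppressed rats with Pneumocystis carinii pneumonia were given test agent intravenously. The read-out was cysts per g of lung tissue, expressed as percent of pooled saline-treated controls (n = 46). Values below 1% of control fall within experimental error.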

Data set [4] relates to Rattus norvegicus. Briefly: Toxicity in immunosuppressed rat after administration of 10 uM/Kg/d. It counts as organism-based. The note with it: in vivo. An outline of the steps:
(§2)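 Immunosuppressed rats with Pneumocystis carinii pneumonia; compounds given intravenously at the daily dose named in each line. Toxicity scored on a five-level scale from 0 to 5+; the paper calls the scores anecdotal rather than definitive. The same study scored lung cysts per gram against pooled saline controls (n = 46).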

For data set [5], the system named is Rattus norvegicus. Briefly: Toxicity in immunosuppressed rat after administration of 10 uM/Kg/d. It counts as organism-based. The note with it: in vivo. The essentials:
as §2

Data set [6] concerns Rattus norvegicus. Briefly: Percentage control of Pneumocystis carinii pneumonia in immunosuppressed rat at 10 uM/Kg/d administered intravenously. It counts as functional. An outline of the steps:
as §1

Data set [7] relates to Rattus norvegicus. Briefly: Percentage control of Pneumocystis carinii pneumonia in immunosuppressed rat at 1 uM/Kg/d administered intravenously. It counts as functional. An outline of the steps: as §1
In data set [8] the test system is Rattus norvegicus. The experiment in a line: Toxicity in immunosuppressed rat after administration of 1 uM/Kg/d. It counts as organism-based. The note with it: in vivo. The essentials:
as §2

Data set [9] concerns Nucleic Acid. The source holds these as a separate data set.
Data set [10] deals with Rattus norvegicus. Briefly: Percentage control of Pneumocystis carinii pneumonia in immunosuppressed rat at 22 uM/Kg/d administered intravenously. It counts as functional. An outline of the steps:
as §1

The subject of data set [11] is Rattus norvegicus. The experiment in a line: Percentage control of Pneumocystis carinii pneumonia in immunosuppressed rat at 20 uM/Kg/d administered intravenously. It is filed as functional. An outline of the steps:
as §1

For data set [12], the system named is Rattus norvegicus. The experiment in a line: Toxicity in immunosuppressed rat after administration of 0.2 5 uM/Kg/d. It is filed as organism-based. The note with it: in vivo. An outline of the steps:
as §2

In data set [13] the test system is Rattus norvegicus. Briefly: Toxicity in immunosuppressed rat after administration of 5 uM/Kg/d. It is filed as organism-based. The note with it: in vivo. An outline of the steps:
as §2

For data set [14], the system named is Rattus norvegicus. The experiment in a line: Percentage control of Pneumocystis carinii pneumonia in immunosuppressed rat at 0.25 uM/Kg/d administered intravenously. It is filed as functional. The essentials:
as §1

Data set [15] concerns Rattus norvegicus. Briefly: Toxicity in immunosuppressed rat after administration of 1 uM/kg/day. The note with it: in vivo. It is filed as organism-based. The essentials:
as §2

The test system of data set [16] is Rattus norvegicus. The experiment in a line: Percentage control of Pneumocystis carinii pneumonia in immunosuppressed rat at 5 uM/Kg/d administered intravenously. It counts as functional. An outline of the steps:
as §1

Values joined by “and” are separate entries in the source; they are usually repeats but may differ in a detail not shown here. Identical values can stand only once.

As to `c1cc(-c2coc(-c3ccc(C4=NCCN4)cc3)c2)ccc1C1=NCCN1`, the ΔTm in data set [1] is 7.2; in the data set on Nucleic Acid [2], 16.8.
Taken in the same sequence, the figures for `CC(C)C/N=C(/N)c1ccc(-c2coc(-c3ccc(/C(N)=N\CC(C)C)cc3)c2)cc1` were 9.3 and 20.4.
`Cc1oc(-c2ccc(/C(N)=N\C(C)C)cc2)c(C)c1-c1ccc(/C(N)=N\C(C)C)cc1.Cl.Cl` registered a Control in the data set on Rattus norvegicus [3] of 24.43%. Besides, the ΔTm worked out at 5.4 in data set [1] and 12.5 with Nucleic Acid [2]. Moreover, in the data set on Rattus norvegicus [4], the Toxicity was 0.
The compound `Cc1oc(-c2ccc(C(=N)N)cc2)c(C)c1-c1ccc(C(=N)N)cc1.Cl.Cl` registered a Control in the data set with Rattus norvegicus [3] of 0.89%. The ΔTm worked out at 6.5 in [1] and 17 in the data set on Nucleic Acid [2].
As to `Cl.Cl.N=C(N)c1ccc(-c2coc(-c3ccc(C(=N)N)cc3)c2)cc1`, in the data set with Rattus norvegicus [3], the Control amounted to 0.3%. Further, in the data set on Rattus norvegicus [5], the Toxicity is reported as 0. Besides, the ΔTm amounted to 9.1 in data set [1] and 19 in the data set on Nucleic Acid [2].
As for `Cl.Cl.N=C(NC1CC1)c1ccc(-c2coc(-c3ccc(C(=N)NC4CC4)cc3)c2)cc1`, the ΔTm in [1] worked out at 10.9; in the data set on Nucleic Acid [2] it was 23.2. Also, the Control in the data set with Rattus norvegicus [6] stood at 0.01%. Besides, in the data set on Rattus norvegicus [4], the Toxicity is 0.
Take `Cl.Cl.N=C(NC1CCCC1)c1ccc(-c2coc(-c3ccc(C(=N)NC4CCCC4)cc3)c2)cc1`: the Control is given as 0.16% in the data set on Rattus norvegicus [3] and 1.79% with Rattus norvegicus [7]. Besides, the ΔTm in data set [1] is 13.6; in the data set on Nucleic Acid [2], 20.4. Besides, the Toxicity with Rattus norvegicus [4] and in the data set on Rattus norvegicus [8] was 0 each time.
For `N=C(N)c1ccc(OCCCCCOc2ccc(C(=N)N)cc2)cc1` [PENTAMIDINE], the ΔTm turned out to be 4.8 in data set [1] and 12.6 in the data set on Nucleic Acid [9]. Further, the Control in the data set with Rattus norvegicus [10] is reported as 2.3%.
On to `CC(C)/N=C(/N)c1ccc(-c2coc(-c3ccc(/C(N)=N\C(C)C)cc3)c2)cc1.Cl.Cl`, for which the Control in the data set with Rattus norvegicus [3] is 0.04% and 0.08%; with Rattus norvegicus [11] it was 0%; with Rattus norvegicus [14], 110.5%; in the data set with Rattus norvegicus [16], 0.08%. The Toxicity in the data set on Rattus norvegicus [5], in the data set on Rattus norvegicus [12], with Rattus norvegicus [13] and in the data set with Rattus norvegicus [15] was 0 throughout. Further, the ΔTm was found to be 10.9 in data set [1] and 17.6 in the data set on Nucleic Acid [2].
